Data as given in ChEMBL document CHEMBL1157893, “The discovery and structure-activity relationships of pyrano[3,4-b]indole based inhibitors of hepatitis C virus NS5B polymerase” (Bioorg Med Chem Lett, 2010).

Assays:
[1] = test system: Hepatitis C virus; test: Inhibition of HCV 1b BB7 NS5B Cdelta21 polymerase expressed in Escherichia coli after 120 mins; format: functional, Hepatitis C virus subtype 1b; details: BB7, 2 h
Procedure, shortened: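 RdRp assay with 24 nM NS5BdCT21-His in 20 mM HEPES pH 7.5, 5 mM MgCl₂, 1 mM DTT, 0.05 mg/ml BSA and NTPs. Enzyme preincubated with compound (3 nM–30) 15 min at room temperature, then reacted 120 min at room temperature. Radiolabeled RNA collected on filters and counted by scintillation. IC50 from sigmoidal variable-slope dose–response fit, relative to no-compound controls.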

[2] = test system: Hepatitis C virus; test: Antiviral activity against HCV 1b BB7 infected in human HuH7 cells after 3 days by ELISA; format: functional, organism-based, Hepacivirus hominis; details: genotype 1b BB7, Huh-7, 72 h
Procedure, shortened: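 HCV replicon cells; viral replication measured by ELISA against NS5A.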

[3] = test system: Hepatitis C virus; test: Antiviral activity against HCV 1b BB7 infected in human HuH7 cells assessed as total viral RNA level after 3 days by RT-PCR analysis; format: functional, Hepacivirus hominis, genotype 1b BB7, Huh-7
[4] = Inhibition of HCV BK NS5B polymerase; parameters: species or system Hepatitis C virus (isolate BK)
[5] = test system: Hepatitis C virus; test: Antiviral activity against HCV 1b BB7 infected in human HuH7 cells assessed as GAPDH RNA level after 3 days by RT-PCR analysis; format: functional, Hepacivirus hominis, genotype 1b BB7, Huh-7
[6] = Cytotoxicity against human HuH7 cells assessed as BrdU incorporation in to cellular DNA by counter assay; format: cell-based, Huh-7
Procedure, shortened: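 General cytotoxicity counter assay run alongside the replicon assay, read out as BrdU incorporation into cellular DNA.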

[7] = Apparent permeability from apical to basolateral side of human Caco-2 cells; format: ADME, cell-based
[8] = Ratio of apparent permeability from basolateral to apical side over apical to basolateral side in human Caco-2 cells
[9] = Apparent permeability from basolateral to apical side of human Caco-2 cells; format: ADME, cell-based

Structure (SMILES)	IC50 [1]	EC50 [2]	IC50 [4]	CC50 [6]	further results
CCC[C@]1(CC(=O)O)OCCc2c1[nH]c1c(C)c(OCCn3cccn3)cc(C#N)c21	0.005 µM	0.88 µM	0.012 µM	–	Activity [3]: 0.14 µM; Activity [5]: >90 µM
CSCC1(CC(=O)O)OCCc2c1[nH]c1c(Cl)ccc(Cl)c21 (stereo unspecified)	–	–	7 µM	–	–
CC/C=C/C1(CC(=O)O)OCCc2c1[nH]c1c(Cl)ccc(Cl)c21 (stereo unspecified)	–	–	1.7 µM	–	–
O=C(O)CC1(C2CCCCC2)OCCc2c1[nH]c1c(Cl)ccc(Cl)c21 (stereo unspecified)	–	–	> 30 µM	–	–
CC(C#N)C1(CC(=O)O)OCCc2c1[nH]c1c(Cl)ccc(Cl)c21 (stereo unspecified)	–	–	0.3 µM	–	–
CCCCC1(CC(=O)O)OCCc2c1[nH]c1c(Cl)ccc(Cl)c21 (stereo unspecified)	–	–	0.76 µM	–	–
CC1(CC(=O)O)OCCc2c1[nH]c1c(Cl)ccc(Cl)c21 (stereo unspecified)	–	–	27 µM	–	–
CC(C)C1(CC(=O)O)OCCc2c1[nH]c1c(Cl)ccc(Cl)c21 (stereo unspecified)	–	–	7 µM	–	–
CCC[C@]1([C@H](NC(C)=O)C(=O)O)OCCc2c1[nH]c1c(C)ccc(C#N)c21 (racemic)	1.7 µM	> 100 µM	–	> 100 µM	–
C=CCOC(=O)N[C@H](C(=O)O)[C@@]1(CCC)OCCc2c1[nH]c1c(C)ccc(C#N)c21 (racemic)	5.9 µM	> 100 µM	–	> 100 µM	–
CCCCS(=O)(=O)N[C@H](C(=O)O)[C@@]1(CCC)OCCc2c1[nH]c1c(C)ccc(C#N)c21 (racemic)	3.6 µM	> 100 µM	–	> 100 µM	–
CCC[C@]1([C@H](NC(=O)OC(C)(C)C)C(=O)O)OCCc2c1[nH]c1c(C)ccc(C#N)c21 (racemic)	18 µM	> 100 µM	–	> 100 µM	–
CCC1(CC(=O)O)OCCc2c1[nH]c1c(Cl)ccc(Cl)c21 (stereo unspecified)	–	–	6.3 µM	–	–
CCCCC(=O)N[C@H](C(=O)O)[C@@]1(CCC)OCCc2c1[nH]c1c(C)ccc(C#N)c21 (racemic)	5 µM	> 100 µM	–	> 100 µM	–
CCC[C@]1([C@@H](NS(C)(=O)=O)C(=O)O)OCCc2c1[nH]c1c(C)ccc(C#N)c21 (racemic)	13 µM	> 100 µM	–	> 100 µM	–
CCC[C@]1([C@H](NC(=O)c2ccccc2)C(=O)O)OCCc2c1[nH]c1c(C)ccc(C#N)c21 (racemic)	4.5 µM	> 100 µM	–	> 100 µM	–
COCC1(CC(=O)O)OCCc2c1[nH]c1c(Cl)ccc(Cl)c21 (stereo unspecified)	–	–	> 30 µM	–	–
O=C(O)CC1(C2CCCC2)OCCc2c1[nH]c1c(Cl)ccc(Cl)c21 (stereo unspecified)	–	–	3.3 µM	–	–
COCCC1(CC(=O)O)OCCc2c1[nH]c1c(Cl)ccc(Cl)c21 (stereo unspecified)	–	–	> 24 µM	–	–
O=C(O)CC1(CC2CC2)OCCc2c1[nH]c1c(Cl)ccc(Cl)c21 (stereo unspecified)	–	–	1.9 µM	–	–
CC[C@H](C)[C@]1(CC(=O)O)OCCc2c1[nH]c1c(C)ccc(C#N)c21	0.26 µM	2.2 µM	0.13 µM	–	Activity [3]: 2.1 µM; Activity [5]: >10 µM
CCOCC1(CC(=O)O)OCCc2c1[nH]c1c(Cl)ccc(Cl)c21 (stereo unspecified)	–	–	26 µM	–	–
CCC[C@]1([C@@H](NC(C)=O)C(=O)O)OCCc2c1[nH]c1c(C)ccc(C#N)c21 (racemic)	17 µM	> 100 µM	–	> 100 µM	–

Structure (SMILES)	IC50 [1]	EC50 [2]	IC50 [4]	CC50 [6]	further results
CCCCS(=O)(=O)N[C@@H](C(=O)O)[C@@]1(CCC)OCCc2c1[nH]c1c(C)ccc(C#N)c21 (racemic)	22 µM	> 100 µM	–	> 100 µM	–
CCC[C@]1([C@H](NC(=O)OC)C(=O)O)OCCc2c1[nH]c1c(C)ccc(C#N)c21 (racemic)	5.6 µM	> 100 µM	–	> 100 µM	–
CCC[C@]1([C@H](NC(=O)OCC)C(=O)O)OCCc2c1[nH]c1c(C)ccc(C#N)c21 (racemic)	7.2 µM	> 100 µM	–	> 100 µM	–
CCC[C@]1([C@@H](NS(=O)(=O)c2ccccc2)C(=O)O)OCCc2c1[nH]c1c(C)ccc(C#N)c21 (racemic)	16 µM	> 100 µM	–	> 100 µM	–
CCCCC(=O)N[C@@H](C(=O)O)[C@@]1(CCC)OCCc2c1[nH]c1c(C)ccc(C#N)c21 (racemic)	> 30 µM	> 100 µM	–	> 100 µM	–
O=C(O)CC1(CCC(F)(F)F)OCCc2c1[nH]c1c(Cl)ccc(Cl)c21 (stereo unspecified)	–	–	0.4 µM	–	–
CCC[C@]1(CC(=O)O)OCCc2c1[nH]c1c(C)ccc(C#N)c21	0.4 µM	13.1 µM	0.3 µM	> 100 µM	Papp A→B [7]: 24 ×10⁻⁶ cm/s; efflux ratio [8]: 0.09; Activity [3]: 4.8 µM; Activity [5]: >160 µM; Papp B→A [9]: 2.2 ×10⁻⁶ cm/s
O=C(O)CC1(C2CCC2)OCCc2c1[nH]c1c(Cl)ccc(Cl)c21 (stereo unspecified)	–	–	0.35 µM	–	–
Cc1ccc(C#N)c2c3c([nH]c12)[C@](CC(=O)O)(C1CCC1)OCC3	1.1 µM	29.7 µM	0.4 µM	–	–
CCC(C)C1(CC(=O)O)OCCc2c1[nH]c1c(C)ccc(C#N)c21 (racemic)	4.9 µM	–	3.2 µM	–	–
CCCC1(CC(=O)O)OCCc2c1[nH]c1c(Cl)ccc(Cl)c21 (stereo unspecified)	–	–	0.37 µM	–	–
O=C(O)CC1(CC2CCCC2)OCCc2c1[nH]c1c(Cl)ccc(Cl)c21 (stereo unspecified)	–	–	9.4 µM	–	–
CC[C@H](C)[C@]1(CC(=O)O)OCCc2c1[nH]c1c(C)c(OCCn3cccn3)cc(C#N)c21	0.002 µM	0.12 µM	0.009 µM	–	Activity [3]: 0.02 µM; Activity [5]: >20 µM
CCC[C@]1([C@H](NC(=O)OCc2ccccc2)C(=O)O)OCCc2c1[nH]c1c(C)ccc(C#N)c21 (racemic)	0.72 µM	35 µM	–	45 µM	–
CCC[C@]1([C@H](NS(C)(=O)=O)C(=O)O)OCCc2c1[nH]c1c(C)ccc(C#N)c21 (racemic)	6 µM	> 100 µM	–	> 100 µM	–
CCC[C@]1(C(=O)O)OCCc2c1[nH]c1c(C)ccc(C#N)c21	–	–	0.7 µM	–	Papp A→B [7]: 3.2 ×10⁻⁶ cm/s; efflux ratio [8]: 7.5; Activity [3]: 12 µM; Activity [5]: >30 µM; Papp B→A [9]: 24.2 ×10⁻⁶ cm/s
O=C(O)CC1(C2CC2)OCCc2c1[nH]c1c(Cl)ccc(Cl)c21 (stereo unspecified)	–	–	7.3 µM	–	–
CCC[C@]1([C@H](NC(=O)OC(C)C)C(=O)O)OCCc2c1[nH]c1c(C)ccc(C#N)c21 (racemic)	11 µM	> 100 µM	–	> 100 µM	–
CCC[C@]1([C@@H](NC(=O)c2ccccc2)C(=O)O)OCCc2c1[nH]c1c(C)ccc(C#N)c21 (racemic)	> 30 µM	> 100 µM	–	> 100 µM	–
CCC(C)C1(CC(=O)O)OCCc2c1[nH]c1c(Cl)ccc(Cl)c21 (stereo unspecified)	–	–	0.15 µM	–	–
CCC[C@]1([C@H](NC(=O)OCC(C)C)C(=O)O)OCCc2c1[nH]c1c(C)ccc(C#N)c21 (racemic)	9.5 µM	> 100 µM	–	> 100 µM	–
CCC[C@]1([C@H](NS(=O)(=O)c2ccccc2)C(=O)O)OCCc2c1[nH]c1c(C)ccc(C#N)c21 (racemic)	4 µM	> 100 µM	–	> 100 µM	–
